According to paper PMC10651775 (Blood, 2022):
Structures can show the parent of a compound that is named as a salt. Where two headings read alike, the source gives them in different places.

Columns and labels:
[1] = test system: patients with R/R ATL; assay type: in vivo, human
Method in brief: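 Adults with R/R ATL (acute, lymphoma or unfavourable chronic type) took oral test compound (EZH1/EZH2 inhibitor) 200 mg once daily, fasting, in continuous 28-day cycles until progression or unacceptable toxicity; 50 mg if on strong CYP3A plus P-gp inhibitors. An independent committee assessed response at week 4, then every 8 weeks, then every 12 weeks after week 48, using modified ATL criteria without the ≥4-week persistence requirement.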

[2] = test system: patients with R/R ATL; experiment: Phase 2 trial of valemetostat: investigator-assessed response; assay type: in vivo, human; settings: 7/25 (CR plus CRu)
Method in brief: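 Investigator-assessed response in patients given ≥1 dose of oral test compound, 200 mg once daily, fasting, 28-day cycles. Nodal/extranodal lesions were measured by CT as sums of products of greatest diameters, skin by visual review and modified severity-weighted assessment tool, and blood by white cell, lymphocyte and abnormal lymphocyte counts. ORR was the proportion with best response CR, CRu or PR, with a Clopper-Pearson 90% CI.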

[3] = Plasma valemetostat pharmacokinetics, noncompartmental analysis; assay type: in vivo, human; settings: Mean (SD); for AUC / Cmax: human, plasma, oral, 200 mg; for AUC: AUCtau, Cycle 1 day 15 (steady state)
Method in brief: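 Patients took oral test compound, 200 mg once daily, fasting. Serial and trough blood samples were taken for plasma drug levels. Total and unbound drug were measured at steady state on cycle 1 day 15. Accumulation ratio was derived from AUC over the dosing interval.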

[4] = test system: patients with R/R ATL; experiment: Phase 2 trial of valemetostat: safety; assay type: in vivo, human
Method in brief: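 Safety population: all patients receiving ≥1 dose of oral test compound, 200 mg once daily, fasting, in continuous 28-day cycles; dose was reduced to 50 mg with strong CYP3A plus P-gp inhibitors. Adverse events were coded with MedDRA version 23.1 and graded by CTCAE version 5.0.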

[5] = test system: H3K27 trimethylation; settings: compared with the EZH2-selective inhibitor tazemetostat; cited from earlier work
[6] = test system: ATL cell; settings: compared with tazemetostat and GSK126; cited from earlier work
[7] = test system: R/R ATL; settings: phase 2 study (5/16); cited from earlier work
[8] = test system: R/R ATL; settings: phase 2 study (3/12); cited from earlier work
[9] = IEAC best response, ATL subtype Acute, N=16
[10] = IEAC best response, ATL subtype Lymphoma, N=6
[11] = IEAC best response, ATL subtype Unfavorable chronic, N=3
[12] = IEAC best response, All patients, N=25
[13] = IEAC best response, Disease site Nodal or extranodal lesions, N=20
[14] = IEAC best response, Disease site Peripheral blood, N=9
[15] = IEAC best response, Disease site Skin lesions, N=7
[16] = IEAC best response, Disease status Recurrent, N=6
[17] = IEAC best response, Disease status Refractory, N=11
[18] = IEAC best response, Disease status Relapsed, N=8
[19] = IEAC best response, Prior lenalidomide treatment No, N=17
[20] = IEAC best response, Prior lenalidomide treatment Yes, N=8
[21] = IEAC best response, Prior mogamulizumab treatment No, N=1
[22] = IEAC best response, Prior mogamulizumab treatment Yes, N=24
[23] = Grade ≥3 hematologic TEAE, % of patients
[24] = hematologic TEAE, all grades, % of patients

## Cc1cc(C)c(CNC(=O)c2cc(Cl)c3c(c2C)O[C@@](C)([C@H]2CC[C@H](N(C)C)CC2)O3)c(=O)[nH]1 [valemetostat, Valemetostat tosylate]
[1]; IEAC
  ORR in nodal or extranodal lesions: 50%
[1]; [9]
  CR: 5 (31.3) n (%)
  CRu: 0 n (%)
  ORR: 10 (62.5) n (%)
  PD: 2 (12.5) n (%)
  PR: 5 (31.3) n (%)
[1]; [10]
  CR: 0 n (%)
  CRu: 0 n (%)
  ORR: 1 (16.7) n (%)
  PD: 0 n (%)
  PR: 1 (16.7) n (%)
[1]; [11]
  CR: 0 n (%)
  CRu: 0 n (%)
  ORR: 1 (33.3) n (%)
  PD: 1 (33.3) n (%)
  PR: 1 (33.3) n (%)
[1]; [12]
  CR: 5 (20.0) n (%)
  CRu: 0 n (%)
  ORR: 12 (48.0) n (%)
  PD: 3 (12.0) n (%)
  PR: 7 (28.0) n (%)
[1]; [13]
  CR: 6 (30.0) n (%)
  CRu: 2 (10.0) n (%)
  ORR: 10 (50.0) n (%)
  PD: 3 (15.0) n (%)
  PR: 2 (10.0) n (%)
[1]; [14]
  CR: 2 (22.2) n (%)
  ORR: 8 (88.9) n (%)
  PD: 0 n (%)
  PR: 6 (66.7) n (%)
[1]; [15]
  CR: 1 (14.3) n (%)
  PD: 0 n (%)
  PR: 2 (28.6) n (%)
[1]; [16]
  CR: 1 (16.7) n (%)
  CRu: 0 n (%)
  ORR: 4 (66.7) n (%)
  PD: 0 n (%)
  PR: 3 (50.0) n (%)
[1]; [17]
  CR: 3 (27.3) n (%)
  CRu: 0 n (%)
  ORR: 5 (45.5) n (%)
  PD: 2 (18.2) n (%)
  PR: 2 (18.2) n (%)
[1]; [18]
  CR: 1 (12.5) n (%)
  CRu: 0 n (%)
  ORR: 3 (37.5) n (%)
  PD: 1 (12.5) n (%)
  PR: 2 (25.0) n (%)
[1]; [19]
  CR: 5 (29.4) n (%)
  CRu: 0 n (%)
  ORR: 8 (47.1) n (%)
  PD: 2 (11.8) n (%)
  PR: 3 (17.6) n (%)
[1]; [20]
  CR: 0 n (%)
  CRu: 0 n (%)
  ORR: 4 (50.0) n (%)
  PD: 1 (12.5) n (%)
  PR: 4 (50.0) n (%)
[1]; [21]
  CR: 1 (100.0) n (%)
  CRu: 0 n (%)
  ORR: 1 (100.0) n (%)
  PD: 0 n (%)
  PR: 0 n (%)
[1]; [22]
  CR: 4 (16.7) n (%)
  CRu: 0 n (%)
  ORR: 11 (45.8) n (%)
  PD: 3 (12.5) n (%)
  PR: 7 (29.2) n (%)
[1]; IEAC-assessed, range 1.0-5.6 months
  median TTR (time to response): 1.4 months
[1]; IEAC, acute (10/16)
  ORR by subtype: 62.5%
[1]; IEAC, all patients (5/25)
  CR rate: 20.0%
[1]; IEAC, all patients (7/25)
  PR rate: 28.0%
[1]; IEAC, best response CR, CRu, PR or SD, 95% CI 68.8-97.5
  TCR (tumor control rate): 88.0%
[1]; IEAC, lymphoma (1/6)
  ORR by subtype: 16.7%
[1]; IEAC, patients pretreated with mogamulizumab (11/24), 90% CI 28.2-64.2
  ORR: 45.8%
[1]; IEAC, patients refractory to mogamulizumab-containing therapies (3/6)
  ORR: 50.0%
[1]; IEAC, patients with prior lenalidomide treatment (4/8), 90% CI 15.7-84.3
  ORR: 50%
[1]; IEAC, recurrent (4/6)
  ORR by disease status: 66.7%
[1]; IEAC, refractory disease (5/11)
  ORR by disease status: 45.5%
[1]; IEAC, relapsed (3/8)
  ORR by disease status: 37.5%
[1]; IEAC, unfavorable chronic (1/3)
  ORR by subtype: 33.3%
[1]; all patients (12/25), 90% CI 30.5-65.9
  centrally reviewed IEAC-assessed ORR: 48.0%
[1]; at data cutoff (6/12)
  responders with an ongoing response: 50%
[1]; following treatment initiation
  patients who achieved SD able to receive valemetostat for ≥6 months: 4 of 10
[1]; immature, 95% CI 3.0 months to not estimable
  median PFS: 7.4 months
[1]; immature, 95% CI 6.5-16.4 months
  median OS: 16.4 months
[1]; in vivo
  responses converted from PR to CR: 2 patients
[2]
  investigator-assessed CR rate: 28.0%
[3]; Total, Cycle 1 day 15
  Rac (accumulation ratio for AUCtau): 1.19
[3]; Unbound, Cycle 1 day 15
  Rac (accumulation ratio for AUCtau): 1.27
[3]; Total
  AUC: 20800 ng·h/mL
[3]; Unbound
  AUC: 584 ng·h/mL
[3]; Total valemetostat, Cycle 1 day 1, 200 mg once daily
  Cmax: 2230 ng/mL
[3]; Total valemetostat, Cycle 1 day 15
  Cmax: 2300 ng/mL
[3]; Unbound valemetostat, Cycle 1 day 1
  Cmax: 81.7 ng/mL
[3]; Unbound valemetostat, Cycle 1 day 15
  Cmax: 84.9 ng/mL
[4]; 2 patients
  TEAEs leading to dose reduction: 8%
[4]; 8 patients
  Serious TEAEs: 32%
[4]; AE of special interest
  Secondary malignancies, including hematologic malignancy or myelodysplastic syndrome: not observed
[4]; Five patients
  TEAEs that required dose interruption: 20%
[4]; [23]
  anemia: 32%
  leukopenia: 12%
  lymphopenia: 16%
  neutropenia: 12%
  thrombocytopenia: 32%
[4]; N = 25
  Grade ≥3 TEAEs: 15 (60.0) n (%)
  Grade ≥3 TRAEs: 14 (56.0) n (%)
  Serious TEAE: 8 (32.0) n (%)
  Serious TRAEs: 7 (28.0) n (%)
  TEAEs leading to discontinuation: 2 (8.0) n (%)
  TEAEs leading to interruption: 5 (20.0) n (%)
  TEAEs leading to reduction: 2 (8.0) n (%)
  TRAEs: 24 (96.0) n (%)
  TRAEs leading to discontinuation: 2 (8.0) n (%)
  TRAEs leading to interruption: 4 (16.0) n (%)
  TRAEs leading to reduction: 2 (8.0) n (%)
[4]; N = 25, All AEs
  TEAEs: 25 (100.0) n (%)
[4]; TEAE, All grades, N = 25
  Alopecia: 10 (40.0) n (%)
  Decreased appetite: 5 (20.0) n (%)
  Dysgeusia: 9 (36.0) n (%)
  Pyrexia: 5 (20.0) n (%)
  anemia: 13 (52.0) n (%)
  leukopenia: 5 (20.0) n (%)
  lymphopenia: 6 (24.0) n (%)
  neutropenia: 7 (28.0) n (%)
  thrombocytopenia: 20 (80.0) n (%)
[4]; TEAE, Grade ≥3, N = 25
  Alopecia: 0 n (%)
  Decreased appetite: 2 (8.0) n (%)
  Dysgeusia: 0 n (%)
  Pyrexia: 0 n (%)
  anemia: 8 (32.0) n (%)
  leukopenia: 3 (12.0) n (%)
  lymphopenia: 4 (16.0) n (%)
  neutropenia: 3 (12.0) n (%)
  thrombocytopenia: 8 (32.0) n (%)
[4]; Two patients (cardiac failure, thrombocytopenia)
  discontinued study treatment owing to AEs: 8%
[4]; discontinuation 1 patient, dose interruption 2 patients
  patients with thrombocytopenia who required dose modification: Three of 20
[4]; grade 4 thrombocytopenia, recovery to platelet count ≥25 × 10^9/L
  median time to recovery: 3 days
[4]; [24]
  anemia: 52%
  leukopenia: 20%
  lymphopenia: 24%
  neutropenia: 28%
  thrombocytopenia: 80%
[4]; in vivo
  patients requiring a red blood cell transfusion for anemia: 3 patients
  patients requiring platelet transfusions for thrombocytopenia: Five
  treatment-related deaths: No treatment-related deaths occurred
[4]; platelet count <25 × 10^9/L
  patients who experienced grade 4 thrombocytopenia: 3 patients
[5]
  H3K27 trimethylation: strongly reduced H3K27 trimethylation
[6]
  attenuation of ATL cell growth in vitro: greater attenuation of ATL cell growth in vitro at lower concentrations than tazemetostat and GSK126

## Nc1cccc2c1CN(C1CCC(=O)NC1=O)C2=O (stereo not shown) [lenalidomide]
[7]
  ORR in nodal or extranodal lesions: 31%

B1: mogamulizumab: defucosylated anti-CCR4 antibody (antibody, chains of the INN, looked up, V domains shown)
VH: EVQLVESGGDLVQPGRSLRLSCAASGFIFSNYGMSWVRQAPGKGLEWVATISSASTYSYYPDSVKGRFTISRDNAKNSLYLQMNSLRVEDTALYYCGRHSDGNFAFGYWGQGTLVTVSS
VL: DVLMTQSPLSLPVTPGEPASISCRSSRNIVHINGDTYLEWYLQKPGQSPQLLIYKVSNRFSGVPDRFSGSGSGTDFTLKISRVEAEDVGVYYCFQGSLLPWTFGQGTKVEIK
[8]
  ORR in nodal or extranodal lesions: 25%
